Rows were chosen to be rich in hits. Some 2.4% of all compounds tested hit in one or more screens of this group.
Neddylation inh: cullin neddylation inhibition. TR-FRET cullin neddylation, biochemical. P61081+Q13564. actives 0.58% (n = 360,000). inhibition, % at 25 µM; in the data active = inhibition above about 36%
Rpn11 inh: blocks the human proteasome subunit Rpn11 | inhibition, % at 20 µM | O00487 | actives 0.59% (n = 360,000) | human 26S proteasome, Ub4-pepOG fluorescence polarization; 20S core pre-blocked with epoxomicin;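 active = inhibition at 20 µM, scaled to each plate's controls, above about 33%, limit read from the data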
TPT1 inhibitor: blocks Candida albicans tRNA 2'-phosphotransferase; inhibition, % at 5 µM; recombinant caTPT1, FP RNA substrate dephosphorylation; actives 0.81% (n = 300,000); AID 1962;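 active = inhibition above the mean of all tested compounds plus 3 SD, set per screening campaign, cut at about 24% in these data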;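 also: plate controls were DMSO alone for no effect and ferristatin control at 100 nM for full effect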
CSN deneddyl inh: blocks human CSN-mediated cullin deneddylation; Purified CSN, SCF-Nedd8-OG deneddylation, fluorescence polarization; AID 651999; inhibition, % at 12.5 µM; Q92905; actives 0.38% (n = 360,000);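 active = pattern-corrected inhibition above about 35%, with an unprinted fluorescence ratio check between 0.5 and 1.5, limit read from the data, passing the limit was not always enough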;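 also: 0% = enzyme with substrate and 100% = substrate without enzyme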
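Material: purified human Csn5 enzyme expressed in HEK293T cells / Medium: Tris buffer pH 7.5, NaCl, DTT, Tween-20, trehalose, ovalbumin / Compound dosing: 12.5 µM single point / Schedule: 90 min incubation of compound, enzyme and substrate at room temperature / Signal: fluorescence polarization of the substrate / Control set: no-enzyme wells high, enzyme-with-substrate wells low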
Rin1 Abl inh: human Rin1-Abl interaction inhibition; TR-FRET Rin1/Abl binding, biochemical; inhibition, % at 7.35 µM; actives 0.4% (n = 360,000); in the data active = inhibition above about 5%, passing the limit was not always enough
HNF4A DNA FP: change in binding of human HNF4 alpha to DNA. P41235. HNF4a-FITC DNA binding, fluorescence polarization, 1 h. activity change, % at 10 µM. actives 0.3% (n = 360,000). AID 1224865; in the data active = activity change above about 30%, passing the limit was not always enough
Starred values were filed as active, the others as inactive; nt = no result shown.

SMILES | Neddylation inh | Rpn11 inh | TPT1 inhibitor | CSN deneddyl inh | Rin1 Abl inh | HNF4A DNA FP
CCN(CC(=O)Nc1cccc(C#N)c1)CC(=O)Nc1cccc(OC)c1 | 3.9 | 1.9 | 1.7 | -4.4 | 0.2 | -0.3
COc1ccc(N(CC(=O)N2CCN(Cc3ccccc3)CC2)S(C)(=O)=O)cc1OC | 2.4 | -4.6 | -1.8 | 2.0 | -1.5 | 2.0
COc1ccccc1CNC(=O)COC(=O)Cc1ccc(Br)cc1 | 4.3 | 2.1 | nt | 2.7 | 1.6 | -1.0
COc1ccc(OC)c(-c2cc(C(=O)N/N=C/c3cc(OC)c(OC)cc3OC)c3ccccc3n2)c1 | nt | -1.0 | -3.4 | 2.9 | -2.4 | 0.8
O=c1[nH]c2ccccc2nc1/C=C/c1ccccc1 | 42.3* | -1.4 | -1.7 | -5.9 | 0.5 | -1.0
CN1CCC(N2CCN(C3CN(C4CCCC4)S(=O)(=O)C3)CC2)CC1 (configuration not stated) | -12.1 | -0.1 | nt | 143.8* | 6.7 | 2.6
COc1ccc(C)cc1N(CC(=O)N1CCCC1)S(C)(=O)=O | 1.2 | -0.8 | -1.8 | 69.6* | -0.8 | 9.1
CCCC(CCC)C(=O)Nc1cccc(-c2cn3c(n2)SCC3)c1 | 0.4 | -9.4 | 1.2 | -4.2 | -1.3 | 38.1*
CCN1C(=O)c2cccc3c(S(=O)(=O)Nc4ncccc4C)ccc1c23 | 51.4* | 5.8 | 2.9 | -1.3 | -8.1 | -1.4
O=C(COc1ccccc1)NCC(=O)Nc1ccncc1 | 1.7 | -5.2 | 0.5 | -1.8 | -3.6 | -0.1
COc1cc2c(-c3ccc(O)cc3)nc3c(c(C)nn3-c3ccccc3)c2cc1OC | nt | 5.0 | -0.6 | 0.6 | -0.3 | 160.1*
CCOC(=O)c1cc2cc3ccccc3cc2[nH]1 | 41.0* | -14.7 | -1.0 | -0.9 | -0.1 | -14.8
O=C(C[C@H]1C[C@H](C(=O)N2CCOCC2)[C@@]2(CCC3CCCC3)c3[nH]c4cc(-c5ccco5)ccc4c3CCN2C1=O)NCCN1CCOCC1 | nt | 17.2 | nt | 10.7 | 0.1 | 6.7
CCCC(C(=O)NC(C)(C)C)N(CC1CCCO1)C(=O)c1snc(C(N)=O)c1N (configuration not stated) | 32.2 | -1.3 | -0.9 | -5.7 | -2.7 | -1.2
CCOC(=O)c1cccc(C2=CC(=O)C[C@H](c3ccc(OC)cc3)C2)c1 | -25.6 | 11.7 | nt | 95.0* | 2.0 | -4.3
O=C(Nc1ccc(N2CCOCC2)cc1N1CCOCC1)c1ccc([N+](=O)[O-])cc1 | -27.8 | 3.4 | 1.8 | 73.8* | 3.3 | 2.8
CN(CC(=O)Nc1cccc(F)c1)C(=O)C1CCN(S(=O)(=O)c2ccc3c(c2)OCCO3)CC1 | 1.8 | 2.5 | -2.2 | -1.0 | -2.1 | -0.3
COCCCN1C(=O)C(=O)/C(=C(/O)c2ccc(S(=O)(=O)N3CCOCC3)cc2)C1c1ccc(C(C)C)cc1 (configuration not stated) | -10.4 | 1.0 | 0.5 | 2.1 | 1.5 | -0.1
C[C@@]12CCC=C[C@H]1[C@H](c1ccc(F)c(/C=C/c3ccccc3)c1)N(Cc1ccccc1)C2=O | 15.6 | 4.5 | -0.2 | -3.0 | 0.6 | 2.7
COc1ccc2[nH]c(=O)c(CN(C3CCCCC3)C(c3nnnn3Cc3ccco3)C(C)C)cc2c1 (configuration not stated) | 9.4 | nt | 57.5* | 19.0 | -0.3 | 54.3*
Nc1cccc2c(O)cccc12 | 44.5* | 0.0 | -0.1 | 14.5 | -0.2 | 2.6
O=C(CCC(F)(F)F)N1CCCC(N2CCN(c3cccc(Cl)c3)CC2)C1 (configuration not stated) | -0.2 | 4.5 | 0.0 | -2.6 | 0.4 | -3.2
O=C(c1ccc(Br)o1)N1CCC(Cc2ccccc2)CC1 | 0.4 | -8.4 | 0.6 | 93.1* | -1.4 | 4.9
C/C(=N\NC(=O)c1cc2ccccc2cc1O)c1ccc(C)o1 | 40.3* | 15.4 | 3.6 | 2.5 | -3.1 | 2.4
Cc1ccc(Cn2nnc3c(=O)[nH]c(C4CCN(S(=O)(=O)c5ccccc5F)CC4)nc32)cc1 | -0.9 | 0.5 | -3.0 | 0.7 | -0.7 | 3.0
SMILES | Neddylation inh | Rpn11 inh | TPT1 inhibitor | CSN deneddyl inh | Rin1 Abl inh | HNF4A DNA FP
COc1ccc(-c2nnc3sc(-c4ccco4)nn23)cc1OC | -28.7 | -1.5 | 0.1 | 10.8 | 1.2 | -1.2
O=C(Nc1ccc2[nH]c(=O)[nH]c2c1)c1c(F)c(F)c(F)c(F)c1F | 29.3 | -0.9 | -1.7 | -3.1 | 3.2 | 0.9
CC(=O)c1ccc(-c2ccc(C(=O)Nc3nc(-c4ccccn4)cs3)o2)cc1 | 35.8* | 36.1 | nt | 8.4 | -0.9 | -1.5
Cc1cccc(N(CC(=O)NCC2CCCO2)C(=O)CCC(=O)Nc2nccs2)c1 (configuration not stated) | 0.3 | 11.5 | 2.6 | 5.0 | 1.9 | -1.1
COC(=O)c1ccc(C)c(NC(=O)CCn2[nH]c(=O)ccc2=O)c1 | 3.8 | 6.5 | nt | 0.0 | -0.4 | -2.7
Cc1ccc(C2CC(=O)N3CN(c4ccc(Br)cc4)CSC3=C2C#N)o1 (configuration not stated) | -17.9 | 45.3* | 17.5 | 35.3* | 6.6 | -10.7
Nc1cccc(-n2cccc2)c1 | 3.2 | 0.0 | -1.2 | -10.9 | 1.5 | 1.8
Cc1ccccc1NC(=O)N1CCNC(=O)C1CC(=O)Nc1cc(Cl)ccc1Cl (configuration not stated) | 3.8 | -21.4 | -2.4 | -5.0 | 0.4 | 0.8
C#CCOCCOCCOCCNc1nc(N2CCN(C(=O)CCCCCCCCCCNC(=O)[C@H](CCCCN)n3cc(C[C@@H](C)CC)nn3)CC2)nc(N2CCN(C(=O)CCCCCCCCCCNC(=O)[C@@H]([C@H](C)O)n3cc(C)nn3)CC2)n1 | -0.6 | 38.1 | -0.6 | 66.1* | 4.6 | 65.0*
CC(=O)N1C[C@H]2CON(C)[C@H]2C[C@H]1c1ccccc1Br | -3.2 | -2.4 | nt | -1.0 | -0.3 | -4.5
Cc1ccc(-c2nn(-c3ccccc3)cc2C=C2SC(=S)N(CCS(=O)(=O)O)C2=O)cc1 | -13.3 | 31.0 | nt | 47.2* | -3.0 | -29.1
S=C(Nc1ccc(Cl)cc1)N1CCOCC1 | -5.4 | 4.0 | -2.9 | 42.1* | 1.5 | 1.7
CC(C)Cc1nc2c(nnn2Cc2ccccc2F)c(=O)[nH]1 | 0.4 | 1.8 | 0.2 | 8.0 | -0.2 | 4.4
Cc1cccc(NC(=O)CCNC(=O)c2ccc(Br)cc2)c1C | 0.3 | 3.5 | nt | 2.7 | 1.9 | 1.1
COc1cccc(C2=CC(c3ccccc3)n3nnnc3N2)c1 (configuration not stated) | 14.4 | -22.6 | 0.8 | -0.1 | 0.7 | -4.3
O=C(Nc1cccc(S(=O)(=O)N2CCOCC2)c1)c1cnn2c(C(F)F)cc(-c3ccccc3)nc12 | 13.9 | -4.2 | 0.4 | 2.6 | -2.6 | -1.7
COC(=O)c1ccc(N/N=C/c2cc([N+](=O)[O-])cc(OC)c2O)cc1 | -15.3 | 25.2 | 3.8 | -0.2 | -0.9 | -0.9
COc1cccc(/C=C/C(=O)OCC(=O)N2c3ccccc3CC2C)c1OC (configuration not stated) | 46.4* | -4.8 | nt | 2.0 | 4.7 | 1.6
CN(C)c1ncc(C2=C(Cl)C(=O)C(N3CCCC3)=C(Cl)C2=O)s1 | 0.1 | -17.6 | -2.9 | 38.7 | 10.6* | -9.7
Nc1nc(CN2CCC(Cc3ccccc3)CC2)nc(Nc2ccccc2)n1 | -5.9 | 7.1 | 0.7 | 0.5 | 6.5 | 54.5*
Cc1[nH]n(-c2ccccc2)c(=O)c1/C=N/N(c1ccccc1)c1ccccc1 | 18.8 | 11.3 | -1.6 | 3.4 | -1.9 | -5.3
CCOc1ccc(S(=O)(=O)N2CCOCC2)cc1NC(=O)CSC(=S)N1CCCC1 | 7.5 | -2.6 | -2.5 | -0.2 | -0.1 | -1.3

Screening data from PubChem BioAssay.
